In the EternaBench riboswitch data:

Tested on: MS2 coat protein
Assay: apparent Kd, MS2 coat protein; higher = weaker binding; RNA-MaP array; FMN 200 µM where present
Summary of the method: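 Stalled E. coli RNA polymerase transcribed each design on Illumina sequencing-chip clusters. The clusters were titrated with SNAP-549-labelled MS2 coat protein, starting at 0.7 or 1.5 nM and doubling up to 3 µM, first without ligand and then with constant ligand, in 100 mM Tris-HCl pH 7.5, 80 mM KCl, 4 mM MgCl2, BSA, DTT, yeast tRNA and Tween-20. Green signal was normalised to red-channel RNA signal and to the control-cluster median Fmax. The apparent Kd is the median of filtered binding-curve fits made for each cluster.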

[1] = designed as: OFF switch for flavin mononucleotide, no ligand
[2] = ligand present: flavin mononucleotide, designed as: OFF switch for flavin mononucleotide
[3] = designed as: ON switch for flavin mononucleotide, no ligand
[4] = ligand present: flavin mononucleotide, designed as: ON switch for flavin mononucleotide

Sequence | apparent Kd [1] [nM] | apparent Kd [2] [nM] | apparent Kd [3] [nM] | apparent Kd [4] [nM]
AUUUGACACGUAGGAUAUCGCUUAAAUUUAACACGAGAAGGACGAACAUGAGGAUCACCCAUGUAUCAUGGAGUAGAUAAUUUG | 115 | 329 | – | –
AUUUUAAAGGGAGGAUAUACAUGAGGAUCACCCAUGUAAACGUGAGGAUCACCCAUGUAAACAAUGUAGAAGGCCUAUAUCUAU | 86 | 74.1 | – | –
AUUUUUUGUCAUGUACAUGAGGAACAUGAGGAUCACCCAUGUAGAAGGAAUUUUUUUAAGUUUAGUUAGGAUAUACAUAUAUUA | 47.7 | 28.6 | – | –
CAAACGUGAGGAUAUACAUGAGGAUCACCCAUGUGCUCCUCUAAACUGAAGAAGUAAUGUAGAAGGCACGUUUG | 39.2 | 17.7 | – | –
CAAAGUAGCACAGGAUAUCAUACAUGAGGAUCACCCAUGUCAAGAAGCAAAUGAGAAGGGUGCAGACGGUGUUGGAGCGGUUGC | – | – | 68.6 | 7.02
CAAUUUAUAUCAGGAUAUACAAUACAAUUAUUAGUAGAAGGGAUUAAUACAUGAGGAUCACCCAUGUCAUGUGUCAUAAUAACC | 22.6 | 18.1 | – | –
CAAUUUAUUGCAGGAUAUACAAUACAAUGAUUAGUAGAAGGGUAUAAUACAUGAGGAUCACCCAUGUCAUGUGUCAUAAUAACC | 36.7 | 27.6 | – | –
CACAAGUAUAACGAUUUCAAGGCACAGGAUAUGAGUGUGCACAUGAGGAUCACCCAUGUUAUAACUUAGAAGGGUGACCAUCGC | – | – | 402 | 433
CACAGGGAUUCAGGAUAUAUUAGCCGAGGCCGCGUAGAAGGGAAAUCCUGACAUGAGGAUCACCCAUGUCGACCCGCCUUCCAC | – | – | 24.2 | 25.3
CACAGGGAUUCAGGAUAUAUUAGCCGAGGCCGCGUAGAAGGGAAAUCCUGACAUGAGGAUCACCCAUGUUAACCCGCCUUCCAU | – | – | 37.6 | 42
CACCCUGAUGUCAGGAUAUGCGCGUCGCGCCUCGAGCAGAAGGGACAUGAGGAUCACCCAUGUUGUCUCUUGGG | 48.9 | 98.7 | – | –
CACCGUAACAGAGGAUAUGAUACAUGAGGAUCACCCAUGUAAUAAAUGAGAAUUUCGAAUGUACCUCAGAAGGCUGGAACCGGC | 45.7 | 96.6 | – | –
CACCGUUAGCGAGGAUAUCGUACAUGAGGAUCACCCAUGUAAUAAAUGAGAAUUUCGGAUGUAUGCGAGAAGGCGCAAAUCGGC | 59 | 43.4 | – | –
CACGAUCAUGUAGGAUAUAUACUGGAAUACAGUAUAGAAGGACAUGAGGAUCACCCAUGUUAAGUGCCUCCAAGUAAGAUCGUG | 17 | 23 | – | –
CACGAUGAUGUAGGAUAUAUGCUGGAAUACAGCAUAGAAGGACAUGAGGAUCACCCAUGUUAAGUGCCUCCAAGUAACAUCGUG | 15.4 | 22.4 | – | –
CACGCAUGUGGAGGAUAUGCAGUUAACAUUAGCGCAGAAGGCCACAUGAGGAUCACCCAUGUCCGGCAUUAGCCGAUGUUGAUC | 139 | 227 | – | –
CACGUCAGGAAACGGAGCGGCCAACAUGAGGAUCACCCAUGUGAGGAUAUGCCUACUAAAAGUAGGCAGAAGGCGCAAUUGGCA | 29.1 | 39.9 | – | –
CACGUCUGGAAACGGAGCGGCCAACAUGAGGAUCACCCAUGUGAGGAUAUGCCUACUAAAAGUAGGCAGAAGGCGCAAUUGGCA | 31.2 | 44.7 | – | –
CACGUGUAAGGAUAUGACAAUGGUAUCUUCGGAUACCAUUGUCAGAAGGUACAUGAGGAUCACCCAUGUAACAC | 16.1 | 26.8 | – | –
CACUCACAUGAGGAUCACCCAUGUCCUAGCAGGUCAGGAUAUAGCUCGGAUGCGUUGAGUCUAGAAGGGACACGUU | – | – | 96.7 | 62.5
CACUGCAAUGUAGGAUAUCGACUGGAUAACAGUCGAGAAGGACAUGAGGAUCACCCAUGUACUAUGAGUGAAUAAUAAGCAGUG | 89 | 950 | – | –

Sequence | apparent Kd [1] [nM] | apparent Kd [2] [nM] | apparent Kd [3] [nM] | apparent Kd [4] [nM]
CAGAAGUCAGGAUAUGCAUGGCGGGACUUGCGUCGUGGCGUGCAGAAGGGACAUGAGGAUCACCCAUGUGGAGC | 118 | 182 | – | –
CAGAAUUGAGGAUAUGAUCAAUUUAACAUGAGGAUCACCCAUGUAUGGGAAUGAUUCUGAUCAGAAGGCGAUUCUU | 1290 | 910 | – | –
CAGACCGGCAUAGGAUAUGUCGACAUGAGGAUCACCCAUGUAAGCCUUGUCUGGUCCGGUGUGUGACAGAAGGAUGUCGGCCAU | 37.7 | 26.4 | – | –
CAGACCGGCGUAGGAUAUGUCGACAUGAGGAUCACCCAUGUAAACCUUGUCUGGUCCGGUGUGUGACAGAAGGAUGUCGGCCAU | 14.6 | 27.9 | – | –
CAGAUCGGCUAGGAUAUCCAUGGUAUGUUACGAGGAGAAGGAGUCACAUGAGGAUCACCCAUGUCUCAUACUGA | 24.7 | 31.8 | – | –
CAGCGAAAGUAGAAGGCAGUACUGAUACAGUACUGAGGAUAUACAUGAGGAUCACCCAUGUACUUCAGCUGGAAAUAAAUAAAA | 5.59 | 6.32 | – | –
CAGCGCUGUCGAGAGGAUAUGCGGUGAUGGACAUGAGGAUCACCCAUGUUAGCGGUAGCAUUACGGUAGAAGGCUCUACAGCUGC | – | – | 31 | 13.2
CAGCGGCAAGGAUAUACAUGAGGAUCACCCAUGUGGUCCCGCUAUAGUAACUUAGCUUGUAGAAGGUGCAGCUA | 36.5 | 218 | – | –
CAGCGGUGAGGAUAUACGUAGGUACAGAUCUGUGUGUUCCUACAUGAGGAUCACCCAUGUAGAAGGCAUGGCUG | 43 | 140 | – | –
CAGCUGAAAGUCAGGAUAUCUAGAGCGAUAGCUCUAGAGAAGGGACAUGAGGAUCACCCAUGUCACUCCAGCUG | 17.1 | 20.4 | – | –
CAGGAUAGAGGAUAUACAUAGAUACAGAUUCAUGUGGUCCUACAUGAGGAUCACCCAUGUAGAAGGCUAUCCUG | 166 | 30 | – | –
CAGGUAGACUGAGGAUAUACAAGACUUAGUCUAUCUAGGUCAUUAACCACAUGAGGAUCACCCAUGUAGAAGGCAGUCUGCCUG | 17.7 | 23.9 | – | –
CAGGUAGACUGAGGAUAUACACAAAACAGCUAGUCUAUCUAGCUGCUCACAUGAGGAUCACCCAUGUAGAAGGCAGUCUGCCUG | 18.4 | 37.8 | – | –
CAGGUAGACUGAGGAUAUACAGACCUAGUCUAUCUAGGUCAAUUCCUUACAUGAGGAUCACCCAUGUAGAAGGCAGUCUGCCUG | 18.7 | 38.8 | – | –
CAGUACUGAGGAUAUACAUGAGGAUCACCCAUGUGUUCCAGCUAGGAAACUAGCAAAUGUAGAAGGCAGUACUG | 212 | 317 | – | –
CAGUACUGAGGAUAUACAUGAGGAUCACCCAUGUGUUCCAGCUUGGAAACUAGCAAAAGUAGAAGGCAGUACUG | 14.8 | 158 | – | –
CAGUACUGAGGAUAUACAUGAGGAUCACCCAUGUGUUCCUGCUAGGAAACUAGCAAAAGUAGAAGGCAGUACUG | 25.2 | 532 | – | –
CAGUACUGAGGAUAUACAUGAGGAUCACCCAUGUGUUCCUGCUAGGAUAUUAGCAAAAGUAGAAGGCAGAAGGGAAUGUGCCUA | 6.93 | 6.73 | – | –
CAGUCUACAGGAUAUACAUGAGGAUCACCCAUGUGUUUUCACUUUCAGUAGUCUAUAUGUAGAAGGGUAGACUG | 24.8 | 90.1 | – | –
CAGUGCUGUUGAGAGGAUAUGCGGCGACGGACAUGAGGAUCACCCAUGUUAGCGACAGCGUUGCGGCAGAAGGCUCUGCCCACUG | – | – | 11.2 | 10.4
CAGUGCUGUUGAGAGGAUAUGCGGCGACGGACAUGAGGAUCACCCAUGUUAGCGACAGCGUUGCGGCAGAAGGCUCUGCCCGCUG | – | – | 21 | 13.7
